Test results from ChEMBL document CHEMBL1777755, “A new iridoid and effect on the rat aortic vascular smooth muscle cell proliferation of isolated compounds from Buddleja officinalis” (Bioorg Med Chem Lett, 2011).
The source made the active and inactive calls. The calls are words filed in the database; no cut-off is given here.

Assays:
VSMC [1] = experiment: (§1) Antiproliferative activity against PDGF-BB-induced rat VSMC proliferation at 10 uM after 24 hrs by WST1 (CCK-8) assay; type: functional
In short: (§2)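 Rat aortic VSMCs were seeded at 4 × 10^4 cells/well and grown 48 h in DMEM with 10% FBS. They were then held 24 h in serum-free medium with compounds (0–50 µM), then stimulated 24 h. The methods footnote gives the stimulus as 5% FBS; the figure legends give 25 ng/mL PDGF-BB. WST-1 was added at 22 h for 2 h, and OD read at 450 nm. AG1295 (1 µM) served as positive control; mean ± SD, n = 4.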

VSMC [2] = experiment: (§3) Antiproliferative activity against PDGF-BB-induced rat VSMC proliferation at 50 uM after 24 hrs by WST1 (CCK-8) assay; type: functional; in short: as §2
[3] = Cytotoxicity against PDGF-BB-induced rat VSMC at 50 uM
VSMC [4] = experiment: Antiproliferative activity against PDGF-BB-induced rat VSMC proliferation after 24 hrs by WST1 (CCK-8) assay; type: functional; in short: as §2
[5] = Antiproliferative activity against PDGF-BB-induced rat VSMC proliferation at 30 uM after 24 hrs by WST1 (CCK-8) assay; type: functional; in short: as §2
[6] = as §1; type: functional; in short: as §2
[7] = as §3; type: functional; in short: as §2

| Compound | Activity (VSMC [1]) | Activity (VSMC [2]) | Activity [3] | Activity (VSMC [4]) | also measured |
| --- | --- | --- | --- | --- | --- |
| COc1cc(C(=O)O[C@@H]2C[C@](C)(O)[C@H]3[C@H](O[C@@H]4O[C@H](CO)[C@@H](O)[C@H](O)[C@H]4O)OC=C[C@H]32)ccc1O | inactive | Active | Non-toxic | Dose-dependent effect | – |
| C[C@@H]1O[C@@H](OC[C@H]2O[C@@H](OCCc3ccc(O)c(O)c3)[C@H](O)[C@@H](O[C@@H]3O[C@@H](C)[C@H](O)[C@@H](O)[C@H]3O)[C@@H]2OC(=O)/C=C/c2ccc(O)c(O)c2)[C@H](O)[C@H](O)[C@H]1O | – | inactive | – | – | – |
| C[C@@H]1O[C@@H](O[C@@H]2[C@@H](O)[C@H](OCCc3ccc(O)c(O)c3)O[C@H](CO)[C@H]2O)[C@H](O)[C@H](O)[C@H]1O | – | inactive | – | – | – |
| C[C@@H]1O[C@@H](O[C@@H]2[C@@H](O)[C@H](OCCc3ccc(O)c(O)c3)O[C@H](CO)[C@H]2OC(=O)/C=C/c2ccc(O)c(O)c2)[C@H](O)[C@H](O)[C@H]1O | – | inactive | – | – | – |
| C[C@H]1O[C@H](O[C@@H]2[C@@H](O)[C@H](OCCc3ccc(O)c(O)c3)O[C@H](CO[C@H]3O[C@@H](CO)[C@H](O)[C@@H](O)[C@@H]3O)[C@H]2OC(=O)/C=C/c2ccc(O)c(O)c2)[C@@H](O)[C@@H](O)[C@@H]1O | – | inactive | – | – | – |
| OC[C@H]1O[C@@H](OCCc2ccc(O)cc2)[C@H](O)[C@@H](O)[C@@H]1O | – | inactive | – | – | – |
| OC[C@H]1O[C@@H](OCCc2ccccc2)[C@H](O)[C@@H](O)[C@@H]1O | – | inactive | – | – | – |
| COc1ccc(-c2cc(=O)c3c(O)cc(O[C@@H]4O[C@H](CO[C@@H]5O[C@@H](C)[C@H](O)[C@@H](O)[C@H]5O)[C@@H](O)[C@H](O)[C@H]4O)cc3o2)cc1 [ACACIIN] | inactive | Active | Non-toxic | Dose-dependent effect | inhibition at 30 µM [5]: 21.2% |
| O=c1cc(-c2ccc(O)cc2)oc2cc(O)cc(O)c12 [APIGENIN] | inactive | – | Toxic | – | – |
| C=C[C@](C)(O)CC/C=C(\C)CO[C@@H]1O[C@H](CO)[C@@H](O)[C@H](O)[C@H]1O [BETULALBUSIDES A] | inactive | Active | Non-toxic | Dose-dependent effect | – |
| CO[C@@H]1C=C2[C@@H]3CC(C)(C)CC[C@]3(CO)[C@@H](O)C[C@@]2(C)[C@]2(C)CC[C@H]3[C@](C)(CO)[C@@H](O[C@@H]4O[C@H](C)[C@H](O)[C@H](O[C@@H]5O[C@H](CO)[C@@H](O[C@@H]6O[C@@H](C)[C@H](O)[C@@H](O)[C@H]6O)[C@H](O)[C@H]5O)[C@H]4O[C@@H]4O[C@H](CO)[C@@H](O)[C@H](O)[C@H]4O)CC[C@]3(C)[C@@H]12 [BUDDLEJASAPONIN IA] | – | – | Toxic | – | – |
| C[C@H]1O[C@@H](O[C@H]2CC[C@@]3(C)[C@@H](CC[C@]4(C)[C@@H]3C=C[C@]35OC[C@@]6(CCC(C)(C)C[C@H]63)[C@@H](O)C[C@]54C)[C@]2(C)CO)[C@H](O)[C@@H](O[C@@H]2O[C@H](CO)[C@@H](O)[C@H](O)[C@H]2O)[C@H]1O[C@@H]1OC[C@@H](O)[C@H](O)[C@H]1O [BUDDLEJASAPONIN III] | – | – | Toxic | – | – |
| CO[C@@H]1C=C2[C@@H]3CC(C)(C)CC[C@]3(OC)[C@@H](O)C[C@@]2(C)[C@]2(C)CC[C@H]3[C@](C)(CO)[C@@H](O[C@@H]4O[C@H](C)[C@H](O)[C@H](O[C@@H]5O[C@H](CO)[C@@H](O)[C@H](O)[C@H]5O)[C@H]4O[C@@H]4O[C@H](CO)[C@@H](O)[C@H](O)[C@H]4O)CC[C@]3(C)[C@@H]12 [BUDDLEJASAPONIN IVA] | – | – | Toxic | – | – |
| C[C@H]1O[C@@H](O[C@H]2CC[C@@]3(C)[C@@H](CC[C@]4(C)[C@@H]3C=C[C@]35OC[C@@]6(CCC(C)(C)C[C@H]63)[C@@H](O)C[C@]54C)[C@]2(C)CO)[C@H](O[C@@H]2O[C@H](CO)[C@@H](O)[C@H](O)[C@H]2O)[C@@H](O[C@@H]2O[C@H](CO)[C@@H](O)[C@H](O)[C@H]2O)[C@H]1O [BUDDLEJASAPONIN IV] | – | – | Toxic | – | – |
| C[C@@H]1O[C@@H](O[C@H]2[C@H](O)[C@@H](O)[C@H](O[C@H]3[C@@H](O)[C@@H](C)O[C@@H](O[C@H]4CC[C@@]5(C)[C@@H](CC[C@]6(C)[C@@H]5C=C[C@]57OC[C@@]8(CCC(C)(C)C[C@H]85)[C@@H](O)C[C@]76C)[C@]4(C)CO)[C@@H]3O[C@@H]3O[C@H](CO)[C@@H](O)[C@H](O)[C@H]3O)O[C@@H]2CO)[C@H](O)[C@H](O)[C@H]1O [BUDDLEJASAPONIN I] | – | – | Toxic | – | – |
| COc1ccc(/C=C/C(=O)O[C@@H]2[C@@H](OC(C)=O)[C@@H](O)[C@H](O[C@H]3[C@@H]4C=CO[C@@H](O[C@@H]5O[C@H](CO)[C@@H](O)[C@H](O)[C@H]5O)[C@@H]4[C@@]4(CO)O[C@@H]34)O[C@H]2C)cc1 [BUDDLEJOSIDE A4] | inactive | Active | Non-toxic | Dose-dependent effect | – |
| C[C@@H]1O[C@@H](OC[C@H]2O[C@@H](Oc3cc(O)c4c(=O)cc(-c5ccc(O)cc5)oc4c3)[C@H](O)[C@@H](O)[C@@H]2O)[C@H](O)[C@H](O)[C@H]1O [ISORHOIFOLIN] | inactive | Active | Non-toxic | Dose-dependent effect | inhibition at 30 µM [5]: 22.6% |
| CO[C@H]1[C@@H]2C=CO[C@@H](O[C@@H]3O[C@H](CO)[C@@H](O)[C@H](O)[C@H]3O)[C@@H]2[C@@]2(CO)O[C@@H]12 [METHYLCATALPOL] | – | Active | Non-toxic | Dose-dependent effect | – |
| CO[C@H]1[C@@H]2C[C@@H]3OC[C@](O)([C@H]2[C@H](O[C@@H]2O[C@H](CO)[C@@H](O)[C@H](O)[C@H]2O)O3)[C@@H]1O [METHYLSCUTELLOSIDE] | – | – | Non-toxic | Dose-dependent effect | inhibition at 10 µM [6]: 39.1%; inhibition at 30 µM [5]: 42%; inhibition at 50 µM [7]: 79.6% |
| CO[C@@H]1C=C2[C@@H]3CC(C)(C)CC[C@]3(CO)CC[C@@]2(C)[C@]2(C)CC[C@H]3[C@](C)(CO)[C@@H](O[C@@H]4O[C@H](C)[C@H](O)[C@H](O[C@@H]5O[C@H](CO)[C@@H](O[C@@H]6O[C@@H](C)[C@H](O)[C@@H](O)[C@H]6O)[C@H](O)[C@H]5O)[C@H]4O[C@@H]4O[C@H](CO)[C@@H](O)[C@H](O)[C@H]4O)CC[C@]3(C)[C@@H]12 [MIMENGOSIDE B] | – | – | Toxic | – | – |
